Experimental data: ChEMBL document CHEMBL3045942, “Design, synthesis, and anti-tobacco mosaic virus (TMV) activity of phenanthroindolizidines and their analogues” (2012)

Assays:
Assay type in all cases: functional
[1] = test system: Tobacco mosaic virus; assay: In vivo antiviral activity against Tobacco mosaic virus (TMV) inoculated right side of Nicotiana tabacum L. leaves assessed as protection effect at 100 ug/mL preincubated 12 hr before viral challenge measured after 3 to 4 days
Summary of the method: (§1)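 Protective test on same-age growing Xanthi nc tobacco leaves. Compound solution was smeared on the left half and solvent on the right half as control. After 12 h, leaves were inoculated with TMV applied by brush. Inhibition % = (mean control lesions − mean treated lesions)/mean control lesions × 100. Three replicates.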

[2] = test system: Tobacco mosaic virus; assay: In vivo antiviral activity against Tobacco mosaic virus (TMV) inoculated right side of Nicotiana tabacum L. leaves assessed as protection effect at 500 ug/mL preincubated 12 hr before viral challenge measured after 3 to 4 days; summary of the method: as §1
[3] = test system: Tobacco mosaic virus; assay: In vivo antiviral activity against Tobacco mosaic virus (TMV) pre-inoculated Nicotiana tabacum L. leaves assessed as curative effect at 100 ug/mL measured after 3 to 4 days
Summary of the method: (§2)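 Curative test on same-age growing Xanthi nc leaves. Whole leaves were first inoculated with TMV (6.0 × 10−3 mg mL−1), then washed with water and dried. Compound solution was smeared on the left half and solvent on the right half as control. Local lesions were counted 3–4 days after inoculation, and inhibition % was derived from mean lesion numbers. Three replicates.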

[4] = test system: Tobacco mosaic virus; assay: In vivo antiviral activity against Tobacco mosaic virus (TMV) pre-inoculated Nicotiana tabacum L. leaves assessed as curative effect at 500 ug/mL measured after 3 to 4 days; summary of the method: as §2
[5] = test system: Tobacco mosaic virus; assay: In vivo antiviral activity against Tobacco mosaic virus (TMV) inoculated left side of Nicotiana tabacum L. leaves assessed as inactivation effect at 100 ug/mL co-incubated with virus measured after 3 to 4 days
Summary of the method: (§3)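 Inactivation test in N. tabacum var. Xanthi nc. Virus was mixed with an equal volume of compound solution for 30 min and the mixture inoculated on the left leaf half. The right half received a solvent–virus mixture as control. Local lesions were counted 3–4 days after inoculation. Inhibition % was calculated from mean lesion numbers of control versus treated halves. Three replicates.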

[6] = test system: Tobacco mosaic virus; assay: In vivo antiviral activity against Tobacco mosaic virus (TMV) inoculated left side of Nicotiana tabacum L. leaves assessed as inactivation effect at 500 ug/mL co-incubated with virus measured after 3 to 4 days; summary of the method: as §3
[7] = test system: Tobacco mosaic virus; assay: Antiviral activity against Tobacco mosaic virus (TMV) inoculated in 5-6 growth stage leaf assessed as inhibition effect at 100 ug/mL at 25 degC after 72 hr by half-leaf method
Summary of the method: (§4)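 Half-leaf assay on fresh leaves of Nicotiana tabacum var. Xanthi nc at the 5–6 growth stage. Leaves were rub-inoculated with leaf juice (TMV 5.88 × 10−2 μg mL−1) and cut in halves along the main vein. One half was immersed in compound solution and the other in double-distilled water for 20 min, then kept at 25 °C for 72 h. Inhibition % = (mean control lesions − mean treated lesions)/mean control lesions × 100. At least 3 replicates.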

[8] = test system: Tobacco mosaic virus; assay: Antiviral activity against Tobacco mosaic virus (TMV) inoculated in 5-6 growth stage leaf assessed as inhibition effect at 500 ug/mL at 25 degC after 72 hr by half-leaf method; summary of the method: as §4
[9] = test system: Tobacco mosaic virus; assay: Antiviral activity against Tobacco mosaic virus (TMV) assessed as inhibition at 500 ug/mL
Summary of the method: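 Half-leaf method on fresh Nicotiana tabacum var. Xanthi nc leaves at the 5–6 growth stage. Leaves were inoculated by juice-leaf rubbing with TMV at 5.88 × 10−2 μg mL−1, then cut in halves along the main vein. Halves were immersed 20 min in compound solution or double-distilled water as control, then kept 25 °C for 72 h. Inhibition % = (mean control lesions − mean treated lesions)/mean control lesions × 100. At least 3 replicates.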

[10] = test system: Tobacco mosaic virus; assay: Antiviral activity against Tobacco mosaic virus (TMV) assessed as inhibition at 1 ug/mL

Row | Compound | Activity [1] [%] | Activity [2] [%] | Activity [3] [%] | Activity [4] [%] | Activity [5] [%] | Activity [6] [%] | inhibition at 100 µg/mL [7] [%] | inhibition at 500 µg/mL [8] [%] | inhibition at 500 µg/mL [9] [%] | inhibition at 1 µg/mL [10] [%]
1 | COc1ccc2c3c(c4cc(OC)c(OC)cc4c2c1)CN1CCC[C@H]1[C@H]3O | 24.5 | 41.3 | 17.2 | 40 | 0 | 32.4 | 29.6 | 45.2 | – | –
2 | COc1ccc2c3c(c4cc(OC)c(OC)cc4c2c1)[C@@H](O)[C@H]1CCCN1C3 | 7.3 | 39.6 | 10.2 | 34.9 | 14.2 | 38.5 | 21.6 | 43.5 | – | –
3 | CC(=O)N1CN(C(C)=O)C(=O)NC1=O | – | – | – | – | – | – | – | – | 50 | –
4 | O=C1NCNC(=O)N1 | – | – | – | – | – | – | – | – | 50 | –
5 | COc1cc2c3c(c4cc(OC)c(OC)cc4c2cc1OC)NC(=O)[C@H]1CCCN1C3 | 19.7 | 36.4 | 18.9 | 35.7 | 21.2 | 34.9 | 20 | 32.2 | – | –
6 | COc1cc2cc(CN3CCC[C@H]3C)c3cc(OC)c(OC)cc3c2cc1OC | 13.1 | 39.6 | 0 | 25.8 | 0 | 25.2 | 0 | 29.8 | – | –
7 | COc1ccc2c3c(c4cc(OC)c(OC)cc4c2c1)CN1CCC[C@@H]1C3 | 31.7 | 60.5 | 24.5 | 44.7 | 23.6 | 48.9 | 32.9 | 56.5 | – | –
8 | COc1cc2c3c(c4cc(OC)c(OC)cc4c2cc1OC)NC[C@@H]1CCCN1C3 | 28.5 | 53.6 | 22.7 | 44.6 | 20.3 | 42.5 | 18.5 | 50 | – | –
9 | COc1ccc2c3c(c4cc(OC)c(OC)cc4c2c1)C[C@H]1CCCN1C3 [(-)-ANTOFINE] | 20.4 | 45.5 | 19.4 | 46 | 15.3 | 42.7 | 27.4 | 52.8 | – | –
10 | COc1cc2c3c(c4cc(OC)c(OC)cc4c2cc1OC)[C@H](O)[C@@H]1CCCN1C3 | 20 | 63.7 | 30.6 | 61.9 | 32.9 | 57.8 | 34.7 | 62.4 | – | –
11 | COc1ccc2c3c(c4cc(OC)c(OC)cc4c2c1)CN1CCC[C@H]1C3 | 51.3 | 70.2 | 43.7 | 65.1 | 40.3 | 59.8 | 50 | 71.2 | – | –
12 | COc1cc2c3c(c4cc(OC)c(OC)cc4c2cc1OC)CN1CCC[C@@H]1C3 [TYLOPHORINE] | 22.5 | 47.6 | 26.4 | 44.2 | 15.1 | 39 | 21.1 | 49.7 | – | –
13 | COc1cc2c3c(c4cc(OC)c(OC)cc4c2cc1OC)[C@@H](O)[C@H]1CCCN1C3 | 26.5 | 53.9 | 32.8 | 43.4 | 26.7 | 49.2 | 23 | 51.2 | – | –
14 | COc1ccc2c3c(c4cc(OC)c(OC)cc4c2c1)CN1CCC[C@@H]1[C@@H]3O | 30.2 | 54.4 | 27.8 | 56.2 | 33.3 | 51.2 | 33.1 | 47.7 | – | –
15 | COc1cc2c3c(c4cc(OC)c(OC)cc4c2cc1OC)NC[C@H]1CCCN1C3 | 33.7 | 46.5 | 28.7 | 44.6 | 12.6 | 31.5 | 23.1 | 40.4 | – | –
16 | COc1cc2c3c(c4cc(OC)c(OC)cc4c2cc1OC)C(=O)N1CCC[C@H]1C3 | 23.4 | 43.5 | 14.8 | 30.1 | 20.5 | 37 | 30.9 | 48.1 | – | –
17 | COc1ccc2c3c(c4cc(OC)c(OC)cc4c2c1)C[C@@H]1CCCN1C3 [HYPOESTESTATIN 1] | 28.4 | 56.4 | 26.7 | 55.5 | 37.2 | 51.1 | 30.5 | 60.2 | – | –
18 | COc1cc2c3c(c4ccc(O)cc4c2cc1OC)CN1CCC[C@@H]1C3 | – | – | – | – | – | – | – | – | – | 70
19 | CNCC(=O)N[C@@H](CO)C(=O)N[C@H]1[C@H](O)[C@@H](O)[C@H](n2ccc(N)nc2=O)O[C@@H]1C(N)=O [NINGNANMYCIN] | 25.2 | 66.6 | 18.9 | 56 | 37.7 | 68.5 | 30.4 | 71.4 | – | –
20 | NC(=O)c1ncn([C@@H]2O[C@H](CO)[C@@H](O)[C@H]2O)n1 [RIBAVIRIN] | 7.5 | 38.9 | 8.2 | 36.7 | 9.8 | 33.8 | 12.5 | 40 | – | –
21 | COc1cc2c3c(c4cc(OC)c(OC)cc4c2cc1OC)NC(=O)[C@@H]1CCCN1C3 | 7.6 | 29.7 | 0 | 31.5 | 22.2 | 32.9 | 4.6 | 34.8 | – | –
22 | COc1cc2c3c(c4cc(OC)c(OC)cc4c2cc1OC)CN1CCC[C@H]1C3 [(S)-TYLOPHORINE] | 28.6 | 56.8 | 37 | 53.8 | 34.2 | 50.5 | 36.9 | 54.1 | – | –
23 | COc1cc2cc(C(=O)N3CCC[C@H]3C)c3cc(OC)c(OC)cc3c2cc1OC | 18.9 | 43.3 | 6.2 | 30.1 | 9.6 | 31.3 | 15.3 | 38.4 | – | –
24 | COc1ccc2c3c(c4cc(OC)c(OC)cc4c2c1)[C@H](O)[C@@H]1CCCN1C3 | 0 | 21.2 | 0 | 19.3 | 0 | 24.8 | 23 | 51.2 | – | –
25 | COc1cc2c3c(c4cc(OC)c(OC)cc4c2cc1OC)C(=O)n1cccc1C3 | 5.3 | 21.5 | 0 | 17.5 | 8.5 | 22.6 | 0 | 15.3 | – | –
